Test results taken from ChEMBL document CHEMBL4229411, “Senolytic activity of piperlongumine analogues: Synthesis and biological evaluation” (Bioorg Med Chem, 2018).
pEC50: −log10 of the molar value. Calls of active or inactive are those of the source. The calls are words filed in the database; no cut-off is given here.

How the values were obtained:
[1] = molecular target: T1, Oxidation resistance protein 1 (Homo sapiens) (UniProt Q8N573); assay: Induction of OXR1 degradation in ionizing radiation induced human WI38 senescent cells at 5 uM after 24 hrs by Western blot analysis
T1 sequence (whole entry): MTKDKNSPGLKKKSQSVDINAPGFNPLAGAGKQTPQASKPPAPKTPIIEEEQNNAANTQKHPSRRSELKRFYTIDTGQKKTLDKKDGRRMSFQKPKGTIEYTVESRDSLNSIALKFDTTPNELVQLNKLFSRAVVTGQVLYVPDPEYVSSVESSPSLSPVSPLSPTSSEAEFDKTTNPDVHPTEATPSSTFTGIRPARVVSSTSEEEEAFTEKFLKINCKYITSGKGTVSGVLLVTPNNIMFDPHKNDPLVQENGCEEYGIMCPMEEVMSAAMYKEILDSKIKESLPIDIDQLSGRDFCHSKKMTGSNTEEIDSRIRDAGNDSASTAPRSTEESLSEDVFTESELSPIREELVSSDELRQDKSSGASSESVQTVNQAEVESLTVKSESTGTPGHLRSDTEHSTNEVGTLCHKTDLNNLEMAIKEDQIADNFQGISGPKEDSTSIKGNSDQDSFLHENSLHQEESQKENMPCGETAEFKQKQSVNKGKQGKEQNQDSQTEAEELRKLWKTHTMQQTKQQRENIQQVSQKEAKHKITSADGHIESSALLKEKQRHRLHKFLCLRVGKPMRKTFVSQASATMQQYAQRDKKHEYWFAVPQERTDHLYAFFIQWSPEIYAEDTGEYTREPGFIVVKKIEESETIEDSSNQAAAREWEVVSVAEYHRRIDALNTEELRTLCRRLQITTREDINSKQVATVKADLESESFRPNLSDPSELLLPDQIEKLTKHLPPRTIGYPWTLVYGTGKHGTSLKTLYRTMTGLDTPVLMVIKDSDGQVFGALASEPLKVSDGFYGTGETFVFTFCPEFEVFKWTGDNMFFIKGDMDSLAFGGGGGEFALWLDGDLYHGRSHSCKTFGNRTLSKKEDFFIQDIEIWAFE
Procedure, shortened: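 Cells were lysed in RIPA buffer with EDTA/EGTA and proteins were transferred to PVDF. Membranes were blocked in 5% nonfat milk/TBST and probed overnight at 4 °C for OXR1 and β-actin. Bands were quantified; mean ± SEM, n = 3.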

[2] = Toxicity in po dosed mouse; type: organism-based; conditions: in vivo
WI-38 [3] = assay: Senolytic activity against non-senescent human WI38 cells assessed as reduction in cell viability by propidium iodide staining based flow cytometry
Procedure, shortened: (§1)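 WI-38 fibroblasts were grown in DMEM/10% FBS with penicillin/streptomycin at 37 °C, 5% CO2. Low-passage cells (<25 passages) served as non-senescent controls.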

WI-38 [4] = assay: Senolytic activity against ionizing radiation induced human WI38 senescent cells assessed as reduction in cell viability by propidium iodide staining based flow cytometry; type: functional; procedure, shortened: as §1
[5] = Selectivity index, ratio of EC50 for non-senescent human WI38 cells to EC50 for ionizing radiation induced human WI38 senescent cells; type: functional, WI-38
Procedure, shortened: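 Human WI-38 fibroblasts were grown in DMEM with 10% FBS and penicillin/streptomycin at 37 °C in 5% CO2. Low-passage cells (<25 passages) served as non-senescent controls. Viability was read by flow cytometry.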

WI-38 [6] = assay: Induction of ROS production in ionizing radiation induced human WI38 senescent cells up to 64 uM after […] by DHR123 dye based flow cytometry; type: functional, cell-based
WI-38 [7] = assay: Induction of apoptosis in ionizing radiation induced human WI38 senescent cells assessed as live cells at 10 uM after 48 hrs by Annexin V-FITC/propidium iodide staining based flow cytometry (reference value: 87%); type: functional
WI-38 [8] = assay: Induction of apoptosis in ionizing radiation induced human WI38 senescent cells assessed as early apoptotic cells at 10 uM after 48 hrs by Annexin V-FITC/propidium iodide staining based flow cytometry (reference value: […]); type: functional
WI-38 [9] = assay: Induction of apoptosis in ionizing radiation induced human WI38 senescent cells assessed as late apoptotic cells at 10 uM after 48 hrs by Annexin V-FITC/propidium iodide staining based flow cytometry (reference value: […]); type: functional
WI-38 [10] = assay: Induction of apoptosis in ionizing radiation induced human WI38 senescent cells assessed as necrotic cells at 10 uM after 48 hrs by Annexin V-FITC/propidium iodide staining based flow cytometry (reference value: […]); type: functional

C=C1CCN(C(=O)/C=C/c2cc(OC)c(OC)c(OC)c2)C1=O
Activity [1]: Active

C=C1CCCCN(C(=O)/C=C/c2cc(OC)c(OC)c(OC)c2)C1=O
Activity [1]: Active

C=C1CCCN(C(=O)/C=C/c2cc(OC)c(OC)c(OC)c2)C1=O
Activity [1]: Active

COc1cc(/C=C/C(=O)N2CCC=CC2=O)cc(OC)c1OC [PIPLARTINE]
MTD [2]: > 1000 mg/kg
pEC50 (WI-38 [3]): 4.69
pEC50 (WI-38 [4]): 5.10
Ratio EC50 [5]: 2.5
Activity [1]: Active
Activity (WI-38 [6]): Active

CC(C)[C@H](NC(=O)c1ccc2ccccc2n1)C(=O)N[C@@H](CC(=O)O)C(=O)COc1c(F)cccc1F
Activity (WI-38 [7]): 80.9%
Activity (WI-38 [8]): 7.7%
Activity (WI-38 [9]): 8%
Activity (WI-38 [10]): 3.4%
